The source made the active and inactive calls. No cut-off for these calls is given here.
What was measured:
[1] = target: Neuropeptide Y receptor type 1 (Homo sapiens) (UniProt P25929); test: Displacement of [125I]-Peptide YY from neuropeptide Y Y1 receptor in human SK-N-MC cells at 10 uM relative to control; assay type: cell-based
Summary of the method: (§1)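 Tested once at 10 μM in a commercial radioligand binding panel of 68 GPCRs, ion channels, kinases and transporters. Activity is given as displacement of each radioligand relative to control.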

[2] = target: Glutamate NMDA receptor (Rattus norvegicus) (UniProt P35439+Q00959+Q00960+Q00961+Q62645+Q8VHN2+Q9R1M7); test: Displacement of [3H]-TCP from NMDA receptor phencyclidine binding site in rat cerebral cortex at 10 uM relative to control; assay type: tissue-based
[3] = target: Metabotropic glutamate receptor 8 (Rattus norvegicus) (UniProt P70579); test: Allosteric modulation of rat mGlu8 receptor expressed in HEK293 cells coexpressing G protein-activated inward rectifier potassium channel assessed as effect on glutamate-induced thallium flux at 10 uM; assay type: cell-based
[4] = target: D(3) dopamine receptor (Homo sapiens) (UniProt P35462); test: Displacement of [3H]-Spiperone from human recombinant dopamine D3 receptor expressed in CHO cells at 10 uM relative to control; assay type: cell-based
[5] = target: Glucocorticoid receptor (Homo sapiens) (UniProt P04150); test: Displacement of [3H]-Dexamethasone from human recombinant glucocorticoid receptor at 10 uM relative to control; summary of the method: as §1
CHO-K1 = test: Displacement of [3H]-Spiperone from human recombinant dopamine D4.2 receptor expressed in CHO-K1 cells at 10 uM relative to control; assay type: cell-based
Rattus norvegicus [6] = species: Rattus norvegicus; test: Displacement of [3H]-Kainic acid from kainate receptor in cerebellum-less rat brain homogenate at 10 uM relative to control; assay type: tissue-based; summary of the method: as §1
[7] = target: Kappa-type opioid receptor (Homo sapiens) (UniProt P41145); test: Displacement of [3H]-Diprenorphine from human recombinant kappa receptor expressed in HEK293 cells at 10 uM relative to control; assay type: cell-based; summary of the method: as §1
[8] = target: Metabotropic glutamate receptor 7 (Rattus norvegicus) (UniProt P35400); test: Allosteric modulation of rat mGlu7 receptor expressed in HEK293 cells coexpressing G protein-activated inward rectifier potassium channel assessed as effect on L-AP4-induced thallium flux at 10 uM; assay type: cell-based
[9] = Ratio of drug level in brain to plasma in CD-1 mouse at 10 mg/kg, ip by LC-MS/MS analysis; assay type: ADME, organism-based; parameters: dose 10 mg/kg, route intraperitoneal; details: brain and plasma, read-out: BPR
[10] = target: Epidermal growth factor receptor (Homo sapiens) (UniProt P00533); test: Displacement of [125I]-EGF from epidermal growth factor receptor in human A431 cells at 10 uM relative to control; assay type: cell-based; details: A-431; summary of the method: as §1
[11] = target: Cannabinoid receptor 1 (Homo sapiens) (UniProt P21554); test: Displacement of [3H]-SR141716A from human recombinant CB1 receptor expressed in rat Chem-1 cells at 10 uM relative to control; assay type: cell-based
Mus musculus [12] = test: Anxiolytic activity in Harlan CD-1 mouse assessed as inhibition of marble burying behavior at >= 3 mg/kg, ip; assay type: functional, organism-based; parameters: dose 3 mg/kg
Summary of the method: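 Marble burying in mice with deep bedding; compound given IP at a range of doses with 15 min pretreatment, n = 8 per dose; marbles buried counted, brain samples collected right after testing for exposure; comparison to vehicle by Dunnett's test.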

[13] = target: Histamine H3 receptor (Homo sapiens) (UniProt Q9Y5N1); test: Displacement of [3H]-N(-)-alpha-Methylhistamine from human recombinant histamine H3 receptor expressed in CHO-K1 cells at 10 uM relative to control; assay type: cell-based; summary of the method: as §1
[14] = target: Neuropeptide Y receptor type 2 (Homo sapiens) (UniProt P49146); test: Displacement of [125I]-Peptide YY from neuropeptide Y Y2 receptor in human KAN-TS cells at 10 uM relative to control; assay type: cell-based; summary of the method: as §1
[15] = target: Adenosine receptor A1 (Homo sapiens) (UniProt P30542); test: Displacement of [3H]-DPCPX from human recombinant adenosine A1 receptor expressed in CHO cells at 10 uM relative to control; assay type: cell-based; summary of the method: as §1
Mus musculus [16] = species: Mus musculus; test: Displacement of [125I]-Interleukin-1beta from IL-1 receptor in mouse 3T3-SWISS cells at 10 uM relative to control; assay type: cell-based; summary of the method: as §1
Rattus norvegicus [17] = species: Rattus norvegicus; test: Displacement of [3H]-Nitrendipine from L-type calcium channel dihydropyridine binding site in rat cerebral cortex at 10 uM relative to control; assay type: tissue-based; summary of the method: as §1
[18] = target: Sigma non-opioid intracellular receptor 1 (Homo sapiens) (UniProt Q99720); test: Displacement of [3H]-Haloperidol from sigma1 receptor in human Jurkat cells at 10 uM relative to control; assay type: cell-based; summary of the method: as §1
[19] = target: Adenosine receptor A3 (Homo sapiens) (UniProt P0DMS8); test: Displacement of [125I]-AB-MECA from human recombinant adenosine A3 receptor expressed in CHO-K1 cells at 10 uM relative to control; assay type: cell-based; summary of the method: as §1
[20] = target: Metabotropic glutamate receptor 4 (Rattus norvegicus) (UniProt P31423); test: Allosteric modulation of rat mGlu4 receptor expressed in HEK293 cells coexpressing G protein-activated inward rectifier potassium channel assessed as effect on glutamate-induced thallium flux at 10 uM; assay type: cell-based
[21] = target: Histamine H1 receptor (Homo sapiens) (UniProt P35367); test: Displacement of [3H]-Pyrilamine from human recombinant histamine H1 receptor expressed in CHO-K1 cells at 10 uM relative to control; assay type: cell-based
[22] = target: D(1A) dopamine receptor (Homo sapiens) (UniProt P21728); test: Displacement of [3H]-SCH-23390 from human recombinant dopamine D1 receptor expressed in CHO cells at 10 uM relative to control; assay type: cell-based
[23] = target: Adenosine receptor A2a (Homo sapiens) (UniProt P29274); test: Displacement of [3H]-CGS-21680 from human recombinant adenosine A2A receptor expressed in HEK293 cells at 10 uM relative to control; assay type: cell-based; summary of the method: as §1
Brain = test: Fraction unbound in mouse brain homogenates by equilibrium dialysis technique; assay type: ADME, tissue-based; details: brain homogenate
[24] = target: Beta-2 adrenergic receptor (Homo sapiens) (UniProt P07550); test: Displacement of [3H]-CGP-12177 from human recombinant adrenergic beta2 receptor expressed in CHO cells at 10 uM relative to control; assay type: cell-based; summary of the method: as §1
[25] = target: Androgen receptor (Homo sapiens) (UniProt P10275); test: Displacement of [3H]-Methyltrienolone from androgen receptor in human LNCAP cells at 10 uM relative to control; assay type: cell-based; summary of the method: as §1
[26] = target: Muscarinic acetylcholine receptor M1 (Homo sapiens) (UniProt P11229); test: Displacement of [3H]-N-Methylscopolamine from human recombinant muscarinic M1 receptor expressed in CHO-K1 cells at 10 uM relative to control; assay type: cell-based; summary of the method: as §1
[27] = target: Sodium-dependent dopamine transporter (Homo sapiens) (UniProt Q01959); test: Displacement of [125I]-RTI-55 from human recombinant DAT expressed in CHO-K1 cells at 10 uM relative to control; assay type: cell-based; summary of the method: as §1
[28] = target: Sodium-dependent noradrenaline transporter (Homo sapiens) (UniProt P23975); test: Displacement of [125I]-RTI-55 from human recombinant NET expressed in MDCK cells at 10 uM relative to control; assay type: cell-based; summary of the method: as §1
Rattus norvegicus [29] = species: Rattus norvegicus; test: Displacement of [125I]-Omega-Conotoxin GVIA from N-type calcium channel in rat frontal brain at 10 uM relative to control; summary of the method: as §1
[30] = target: Alpha-1A adrenergic receptor (Rattus norvegicus) (UniProt P43140); test: Displacement of [3H]-Prazosin from adrenergic alpha1A receptor in rat submaxillary gland at 10 uM relative to control; assay type: tissue-based

Sequence of Kappa-type opioid receptor (Homo sapiens) (P41145 whole entry): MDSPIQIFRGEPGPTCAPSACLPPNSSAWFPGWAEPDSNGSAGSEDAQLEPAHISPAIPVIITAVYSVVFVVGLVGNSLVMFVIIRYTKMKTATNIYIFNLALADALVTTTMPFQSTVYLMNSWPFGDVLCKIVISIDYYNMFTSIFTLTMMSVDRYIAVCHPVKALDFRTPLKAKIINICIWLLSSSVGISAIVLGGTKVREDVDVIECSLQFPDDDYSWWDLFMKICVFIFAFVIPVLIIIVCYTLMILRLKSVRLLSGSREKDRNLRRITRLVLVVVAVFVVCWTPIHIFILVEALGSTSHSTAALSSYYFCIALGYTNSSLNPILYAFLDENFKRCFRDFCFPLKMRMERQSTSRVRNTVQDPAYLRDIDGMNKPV
Sequence of D(3) dopamine receptor (Homo sapiens) (P35462 whole entry): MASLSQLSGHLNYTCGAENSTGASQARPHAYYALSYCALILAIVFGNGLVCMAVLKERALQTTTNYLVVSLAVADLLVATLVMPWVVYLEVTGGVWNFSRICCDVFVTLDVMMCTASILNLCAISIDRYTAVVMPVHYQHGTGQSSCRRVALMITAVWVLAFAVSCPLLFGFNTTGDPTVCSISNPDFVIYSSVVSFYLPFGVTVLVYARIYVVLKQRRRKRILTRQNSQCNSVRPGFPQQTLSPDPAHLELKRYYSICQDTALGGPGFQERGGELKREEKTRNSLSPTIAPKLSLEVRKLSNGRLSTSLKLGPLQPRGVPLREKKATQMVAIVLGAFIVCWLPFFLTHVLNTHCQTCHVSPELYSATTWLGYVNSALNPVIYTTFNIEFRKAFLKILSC
Sequence of Metabotropic glutamate receptor 8 (Rattus norvegicus) (P70579 whole entry): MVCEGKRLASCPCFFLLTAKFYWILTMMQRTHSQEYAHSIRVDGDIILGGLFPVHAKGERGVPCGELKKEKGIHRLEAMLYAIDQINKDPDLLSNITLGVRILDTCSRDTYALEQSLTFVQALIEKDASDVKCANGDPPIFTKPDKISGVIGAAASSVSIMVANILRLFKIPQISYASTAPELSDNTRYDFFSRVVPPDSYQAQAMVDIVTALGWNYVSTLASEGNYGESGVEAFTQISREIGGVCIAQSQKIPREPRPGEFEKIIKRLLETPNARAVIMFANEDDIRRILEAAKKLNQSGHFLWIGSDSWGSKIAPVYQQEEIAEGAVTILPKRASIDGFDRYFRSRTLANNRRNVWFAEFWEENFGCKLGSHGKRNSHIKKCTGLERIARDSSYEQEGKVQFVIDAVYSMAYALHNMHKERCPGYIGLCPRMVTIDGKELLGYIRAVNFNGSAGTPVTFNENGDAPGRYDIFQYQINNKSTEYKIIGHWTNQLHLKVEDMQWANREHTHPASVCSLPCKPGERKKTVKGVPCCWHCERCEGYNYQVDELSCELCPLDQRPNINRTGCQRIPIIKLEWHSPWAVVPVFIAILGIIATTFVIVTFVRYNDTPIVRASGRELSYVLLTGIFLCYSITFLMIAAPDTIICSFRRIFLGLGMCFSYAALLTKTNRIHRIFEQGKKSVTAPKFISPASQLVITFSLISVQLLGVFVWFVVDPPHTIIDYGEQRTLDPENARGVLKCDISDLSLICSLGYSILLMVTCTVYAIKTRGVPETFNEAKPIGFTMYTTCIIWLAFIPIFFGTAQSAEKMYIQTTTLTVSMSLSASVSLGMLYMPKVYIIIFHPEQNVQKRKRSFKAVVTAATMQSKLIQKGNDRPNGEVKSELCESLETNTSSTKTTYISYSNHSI
Sequence of Beta-2 adrenergic receptor (Homo sapiens) (P07550 whole entry, looked up): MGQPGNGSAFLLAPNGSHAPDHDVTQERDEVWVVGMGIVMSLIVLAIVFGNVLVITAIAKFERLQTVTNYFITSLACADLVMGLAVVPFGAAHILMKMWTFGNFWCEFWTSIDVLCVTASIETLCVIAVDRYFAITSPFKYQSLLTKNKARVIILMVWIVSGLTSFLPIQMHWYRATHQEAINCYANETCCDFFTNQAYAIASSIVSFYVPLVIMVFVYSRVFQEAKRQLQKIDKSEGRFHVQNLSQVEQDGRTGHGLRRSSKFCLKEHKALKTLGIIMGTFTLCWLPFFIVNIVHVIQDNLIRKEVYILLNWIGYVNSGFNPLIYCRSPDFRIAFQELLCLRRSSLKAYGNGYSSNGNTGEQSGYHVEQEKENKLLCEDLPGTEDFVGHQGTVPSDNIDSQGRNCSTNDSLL
Sequence of Metabotropic glutamate receptor 4 (Rattus norvegicus) (P31423 whole entry): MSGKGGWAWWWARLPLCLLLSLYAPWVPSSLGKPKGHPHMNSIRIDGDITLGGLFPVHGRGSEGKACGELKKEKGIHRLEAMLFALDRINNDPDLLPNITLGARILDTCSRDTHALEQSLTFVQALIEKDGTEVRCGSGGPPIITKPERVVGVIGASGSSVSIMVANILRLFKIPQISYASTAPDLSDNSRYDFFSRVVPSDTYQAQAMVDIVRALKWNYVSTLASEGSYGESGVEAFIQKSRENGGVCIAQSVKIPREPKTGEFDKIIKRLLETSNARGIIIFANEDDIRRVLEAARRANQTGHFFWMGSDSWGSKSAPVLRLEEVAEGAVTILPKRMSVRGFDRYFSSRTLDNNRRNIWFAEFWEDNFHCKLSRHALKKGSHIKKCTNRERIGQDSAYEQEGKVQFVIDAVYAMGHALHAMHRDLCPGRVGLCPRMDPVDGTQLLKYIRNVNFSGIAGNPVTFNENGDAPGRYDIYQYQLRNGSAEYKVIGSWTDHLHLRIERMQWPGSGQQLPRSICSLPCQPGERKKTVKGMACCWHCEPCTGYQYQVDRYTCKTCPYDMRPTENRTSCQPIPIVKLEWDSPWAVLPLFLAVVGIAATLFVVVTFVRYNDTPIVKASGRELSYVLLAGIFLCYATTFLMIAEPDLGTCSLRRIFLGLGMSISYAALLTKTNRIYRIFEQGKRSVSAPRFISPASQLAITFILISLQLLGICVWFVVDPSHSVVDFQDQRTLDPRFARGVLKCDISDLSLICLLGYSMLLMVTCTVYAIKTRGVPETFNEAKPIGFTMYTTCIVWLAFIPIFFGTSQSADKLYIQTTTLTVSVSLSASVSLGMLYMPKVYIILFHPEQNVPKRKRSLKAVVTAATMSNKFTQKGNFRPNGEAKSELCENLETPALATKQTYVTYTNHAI
Sequence of Adenosine receptor A1 (Homo sapiens) (P30542 whole entry): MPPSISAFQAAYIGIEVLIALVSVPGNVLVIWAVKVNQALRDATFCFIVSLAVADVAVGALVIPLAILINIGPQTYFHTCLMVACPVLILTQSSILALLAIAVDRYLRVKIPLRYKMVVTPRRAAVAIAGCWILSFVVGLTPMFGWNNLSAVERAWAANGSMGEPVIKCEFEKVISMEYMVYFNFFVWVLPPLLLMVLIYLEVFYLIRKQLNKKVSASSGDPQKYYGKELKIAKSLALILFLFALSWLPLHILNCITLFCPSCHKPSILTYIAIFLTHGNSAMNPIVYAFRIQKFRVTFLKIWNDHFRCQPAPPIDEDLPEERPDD
Sequence of Sodium-dependent dopamine transporter (Homo sapiens) (Q01959 whole entry): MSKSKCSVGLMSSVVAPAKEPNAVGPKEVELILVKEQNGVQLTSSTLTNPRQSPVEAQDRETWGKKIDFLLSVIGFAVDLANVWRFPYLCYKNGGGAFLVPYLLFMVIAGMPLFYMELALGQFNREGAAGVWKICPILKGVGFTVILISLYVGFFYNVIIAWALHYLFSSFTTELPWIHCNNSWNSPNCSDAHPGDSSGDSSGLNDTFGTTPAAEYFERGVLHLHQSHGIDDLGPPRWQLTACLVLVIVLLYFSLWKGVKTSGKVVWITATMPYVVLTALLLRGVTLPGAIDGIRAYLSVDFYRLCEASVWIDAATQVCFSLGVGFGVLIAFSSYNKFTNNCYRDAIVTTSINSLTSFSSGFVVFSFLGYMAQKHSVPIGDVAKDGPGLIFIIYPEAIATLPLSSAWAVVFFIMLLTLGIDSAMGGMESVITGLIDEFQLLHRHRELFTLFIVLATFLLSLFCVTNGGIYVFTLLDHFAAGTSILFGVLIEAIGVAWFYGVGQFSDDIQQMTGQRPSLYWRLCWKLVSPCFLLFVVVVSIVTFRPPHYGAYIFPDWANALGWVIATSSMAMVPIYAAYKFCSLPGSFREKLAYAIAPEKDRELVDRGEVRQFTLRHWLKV
Sequence of Adenosine receptor A3 (Homo sapiens) (P0DMS8 whole entry): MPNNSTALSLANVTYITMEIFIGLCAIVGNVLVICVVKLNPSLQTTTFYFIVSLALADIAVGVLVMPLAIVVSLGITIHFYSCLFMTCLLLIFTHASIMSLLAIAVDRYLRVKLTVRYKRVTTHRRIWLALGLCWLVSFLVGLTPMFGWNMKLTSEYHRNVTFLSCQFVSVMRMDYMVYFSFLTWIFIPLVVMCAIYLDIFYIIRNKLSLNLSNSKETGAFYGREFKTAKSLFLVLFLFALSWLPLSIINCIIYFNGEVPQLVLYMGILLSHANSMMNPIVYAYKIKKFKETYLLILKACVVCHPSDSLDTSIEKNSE
Sequence of Histamine H1 receptor (Homo sapiens) (P35367 whole entry): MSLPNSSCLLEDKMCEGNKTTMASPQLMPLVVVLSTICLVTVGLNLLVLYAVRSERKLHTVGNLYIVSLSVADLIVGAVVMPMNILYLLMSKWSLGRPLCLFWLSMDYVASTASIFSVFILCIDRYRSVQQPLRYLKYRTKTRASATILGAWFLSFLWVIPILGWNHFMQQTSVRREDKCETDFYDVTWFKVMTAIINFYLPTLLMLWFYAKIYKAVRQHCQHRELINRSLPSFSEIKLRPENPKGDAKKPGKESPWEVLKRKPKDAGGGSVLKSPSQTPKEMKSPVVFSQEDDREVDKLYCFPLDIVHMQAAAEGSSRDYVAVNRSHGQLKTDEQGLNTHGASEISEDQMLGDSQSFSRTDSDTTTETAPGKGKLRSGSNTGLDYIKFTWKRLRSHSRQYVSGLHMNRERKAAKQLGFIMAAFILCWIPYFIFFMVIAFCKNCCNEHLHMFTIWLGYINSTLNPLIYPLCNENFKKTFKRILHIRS
Sequence of Sigma non-opioid intracellular receptor 1 (Homo sapiens) (Q99720 whole entry): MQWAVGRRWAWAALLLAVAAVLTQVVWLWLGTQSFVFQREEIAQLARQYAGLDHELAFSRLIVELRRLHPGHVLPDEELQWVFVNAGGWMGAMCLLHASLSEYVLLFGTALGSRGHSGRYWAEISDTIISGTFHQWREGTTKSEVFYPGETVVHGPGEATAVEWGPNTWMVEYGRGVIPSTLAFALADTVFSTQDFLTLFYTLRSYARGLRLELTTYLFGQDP

With Cc1csc(NC(=O)c2cc(F)cc(Oc3cncnc3)c2)n1 the inhibition [1] was over 35%, the inhibition [2] was over 35% and the Activity [3] was “inactive”. It also gave an inhibition [4] of over 35%, an inhibition [5] of over 35% and an inhibition (CHO-K1) of over 35%. The inhibition (Rattus norvegicus [6]) was over 35%, the inhibition [7] was over 35% and the Activity [8] was “inactive”. It also gave a Kp [9] of 0.99, an inhibition [10] of over 35% and an inhibition [11] of over 35%. The inhibition (Mus musculus [12]) was “Active”, the inhibition [13] was over 35% and the inhibition [14] was over 35%. For the same compound, the inhibition [15] was over 35%, the inhibition (Mus musculus [16]) was over 35% and the inhibition (Rattus norvegicus [17]) was over 35%. The inhibition [18] was over 35%, the inhibition [19] was over 35% and the Activity [20] was “inactive”. It also gave an inhibition [21] of over 35%, an inhibition [22] of over 35% and an inhibition [23] of over 35%. For the same compound, the Fu (Brain) was 0.082, the inhibition [24] was over 35% and the inhibition [25] was over 35%. It also gave an inhibition [26] of over 35%, an inhibition [27] of over 35% and an inhibition [28] of over 35%. The inhibition (Rattus norvegicus [29]) was over 35% and the inhibition [30] was over 35%.

Source: ChEMBL document CHEMBL2439973, “Discovery of VU0409106: A negative allosteric modulator of mGlu5 with activity in a mouse model of anxiety” (Bioorg Med Chem Lett, 2013)
